# From PubChem
# Apaf-1 act – activates human Apaf-1 apoptosome | O14727 | AID 489031 | activity change, negative = activation, % at 20 µM | actives 0.31% (n = 330,000) | Apaf-1 apoptosome caspase-3 activation, DEVD-Rh110 fluorescence; active compounds read low;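 active = activity change at or below -40% at 20 µM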
# Target sequence (O14727 whole entry, looked up): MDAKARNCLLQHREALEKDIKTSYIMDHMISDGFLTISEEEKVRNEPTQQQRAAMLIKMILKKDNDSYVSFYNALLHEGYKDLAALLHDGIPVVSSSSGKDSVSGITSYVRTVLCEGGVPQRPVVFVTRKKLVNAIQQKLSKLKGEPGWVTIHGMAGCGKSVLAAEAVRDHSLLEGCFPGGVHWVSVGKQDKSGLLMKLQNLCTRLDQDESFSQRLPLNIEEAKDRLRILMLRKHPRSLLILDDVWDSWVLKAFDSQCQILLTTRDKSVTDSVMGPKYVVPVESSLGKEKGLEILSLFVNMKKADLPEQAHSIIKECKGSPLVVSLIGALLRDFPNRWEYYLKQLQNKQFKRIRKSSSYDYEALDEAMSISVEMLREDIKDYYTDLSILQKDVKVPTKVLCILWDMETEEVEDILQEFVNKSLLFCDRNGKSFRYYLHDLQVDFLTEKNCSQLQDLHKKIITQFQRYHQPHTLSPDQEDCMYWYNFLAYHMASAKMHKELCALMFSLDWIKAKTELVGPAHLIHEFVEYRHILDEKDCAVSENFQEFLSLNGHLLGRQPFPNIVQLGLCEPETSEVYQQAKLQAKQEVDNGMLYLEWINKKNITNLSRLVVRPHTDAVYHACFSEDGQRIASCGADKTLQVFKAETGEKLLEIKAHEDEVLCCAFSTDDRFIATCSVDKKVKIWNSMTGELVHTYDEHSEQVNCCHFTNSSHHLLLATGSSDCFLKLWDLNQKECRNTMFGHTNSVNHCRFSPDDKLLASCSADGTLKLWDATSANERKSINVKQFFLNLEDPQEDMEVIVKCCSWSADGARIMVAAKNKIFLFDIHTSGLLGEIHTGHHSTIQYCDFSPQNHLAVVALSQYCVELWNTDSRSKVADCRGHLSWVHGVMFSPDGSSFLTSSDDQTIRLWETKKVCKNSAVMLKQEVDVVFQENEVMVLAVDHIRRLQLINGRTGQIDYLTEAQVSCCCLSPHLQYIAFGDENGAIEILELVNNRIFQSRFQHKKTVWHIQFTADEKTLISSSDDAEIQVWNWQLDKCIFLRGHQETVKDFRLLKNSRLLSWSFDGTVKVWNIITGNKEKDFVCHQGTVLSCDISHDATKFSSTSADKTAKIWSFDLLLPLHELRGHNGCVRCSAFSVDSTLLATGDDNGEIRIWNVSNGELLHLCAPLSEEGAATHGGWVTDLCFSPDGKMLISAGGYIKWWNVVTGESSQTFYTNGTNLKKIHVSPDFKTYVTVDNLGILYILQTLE
#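 Schedule: 30 min preincubation, 50 min reaction, room temperature / System: biochemical Apaf-1 apoptosome reconstitution / Medium: 20 mM HEPES pH 7.5 with CHAPS, BSA / Evaluation: Caspase-3 cleavage activity downstream of Apaf-1 activation / Detection: Caspase-3-released Rh110 fluorescence, 540 nm emission, 480 nm excitation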
# Rh110 interf act – counter-screen for Apaf-1 activators: fluorescence interference. fluorescence interference (activity change), % at 20 µM, hits read low. shares compounds with Apaf-1 act. Rh110 fluorescence interference, quenched caspase reaction, Ex480/Em540. 980 tested, under 10 active;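 active = mean activity change at or below -40% when tested at 20 µM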
# Apaf-1 act conf2 – Apaf-1 (human) activation, single-dose confirmed | shares compounds with Apaf-1 act | reconstituted apoptosome caspase-3 activity, DEVD-Rh110 fluorescence; active compounds read low | activity change, negative = activation, % at 20 µM | actives 5% (n = 980);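 active = mean activity change at or below -40%, meaning activation of 40% or more, at 20 µM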
# Apaf1 act interf – counter-screen for Apaf-1 activators: fluorescence interference, dose response. shares compounds with Apaf-1 act. fluorescence interference counterscreen, Apaf-1 activator assay. EC50, µM. 55 tested, under 10 active; call rule not given here
# An asterisk follows results filed as active; . = not tested or not shown. Only a sample is shown.
SMILES,Apaf-1 act,Rh110 interf act,Apaf-1 act conf2,others
CCN1CCN(c2ccc(S(=O)(=O)N3CCCCC3)cc2NC(=O)/C=C/c2cc(OC)ccc2OC)CC1,46,.,.,
COCC(C)N1C(=O)Cc2c1nc(N)c1c(N)nc(N3CCN(c4ccccc4F)CC3)c(C#N)c21 (stereo unspecified),97,.,.,
CCOc1ccc(C(=O)C(C)=O)c(OCC)c1,-44*,1,10,
CCN1/C(=C/C=C/c2oc3ccc4ccccc4c3[n+]2CC)Oc2ccc3ccccc3c21,76,.,.,
COc1ccccc1N=Nc1ccc(O)c2ncccc12,90,.,.,
CC(C)n1cnc2c(N(C)c3ccccc3)nc(N(CCN(C)C)Cc3ccccc3)nc21,44,.,.,
COc1ccc(NC(=O)N2CCCC2C(=O)Nc2ccccc2)cc1 (stereo unspecified),-41*,1,13,
CCOc1ccc(/C=C/[N+](=O)[O-])c2ccccc12,80,.,.,
Cc1ccc(C)c(-n2ccnc2SCC(=O)O)c1,-465*,-11,8,
CC1=NN(c2ccc(S(=O)(=O)O)cc2C)C(=O)C1,51,.,.,
Cc1cc(O)c2c(c1O)C(=O)[C@]13C(=C2O)C(=O)[C@@H]2[C@@H](O)[C@H]1[C@@H]1[C@H](O)[C@H]3C(=O)C3=C(O)c4c(O)cc(C)c(O)c4C(=O)[C@]312,69,.,.,
COc1ccc(CN2CC(C(=O)NCc3cccc(OC)c3)CC2=O)cc1 (stereo unspecified),67,.,.,
COc1ccc2cc(C(=O)Nc3ccc(Cl)cc3)sc(=O)c2c1OC,-46*,8,13,
CCOc1cccc(N(C(=O)C2COc3ccccc3O2)C(C(=O)NC2CCCCC2)c2ccc(O)cc2)c1 (stereo unspecified),47,.,.,
COc1ccc(C(CCN2CCCCC2)c2c(OC)cc(OC)c3c(-c4ccccc4)cc(=O)oc23)cc1 (stereo unspecified),55,.,.,
Clc1ccccc1OCc1nn2c(-c3ccncc3)nnc2s1,41,.,.,
C#CCOCCOCCOCCNc1nc(N2CCN(C(=O)CCCCCCCCCCNC(=O)[C@H]([C@@H](C)CC)n3cc(CCCCCN)nn3)CC2)nc(N2CCN(C(=O)CCCCCCCCCCNC(=O)[C@@H]([C@H](C)O)n3cc(C)nn3)CC2)n1,50,.,.,
CCO/C=C1/C(=O)N(C)C(=O)c2cc(OC)ccc21,47,.,.,
CN1CCN(CCOc2cccc(Cl)c2)CC1,-50*,15,13,
COc1ccc(C[C@H]2CN3C(=NC[C@@H]3C(C)C)N2CCNC(=O)c2ccc(C)c(Br)c2)cc1,47,.,.,
Cc1ccc(-n2nc3ccc(N)cc3n2)cc1Cl,96,.,.,
COc1ccccc1N1CCN(C(=O)c2cc(C(C)(C)C)oc2C)CC1,-380*,4,7,
Cc1[nH]c2ccc(C(=O)NCC(C)(C)N3CCOCC3)cc2c1C,-519*,0,8,
CSc1ccc(CN(C)C(=O)CSCC(=O)Nc2cc(C)on2)cc1,48,.,.,
C=C(C)C(=O)Nc1cccc(C2=NOC3(C2)C[C@@H](C(N)=O)N(C(=O)/C=C/CC)C3)c1 (stereo partly specified),-205*,-3,-114*,Apaf1 act interf=>100
SMILES,Apaf-1 act,Rh110 interf act,Apaf-1 act conf2,others
CCN(CC)C(=O)C(=O)c1c(-c2ccccc2)[nH]c2ccccc12,-510*,10,17,
O=C1CCNc2cc3ccccc3cc21,62,.,.,
Cc1ccccc1NC(=S)Nc1cccc2cnccc12,91,.,.,
Cn1c(=O)nc2n(Cc3ccccc3)c3ccccc3cc-2c1=O,-172*,2,14,
Fc1ccc(CN2CCSCC2)cc1Br,-115*,-7,9,
O=C(/C=C/c1ccc(O)cc1)c1ccc(NC2=C(N3CCCCC3)C(=O)c3ccccc3C2=O)cc1,76,.,.,
CN1CCN(c2ccc(NC(=O)c3ccc(-c4ccc(Cl)cc4)o3)cc2)CC1,65,.,.,
O=C(c1ccco1)[C@@H]1[C@@H]2C(=O)N(c3ccccc3)C(=O)[C@@H]2C2c3ccccc3C=CN21 (stereo partly specified),86,.,.,
CCC(C)Sc1cccc(-c2nc3cc(C)ccn3c2NC2CCCCC2)c1 (stereo unspecified),41,.,.,
COCCN1C=C2C(=O)C(C)(OC(=O)CCC(=O)OC)C(=O)C=C2C=C1C1CC1 (stereo unspecified),43,.,.,
CCN(c1ccccc1)S(=O)(=O)c1ccc(Cl)c(NC(=O)CN2CCN(C)CC2)c1,52,.,.,
COc1ccc(/C=N/Nc2cc(C)nc3ccc(OC)cc23)c(OC)c1,43,.,.,
O=C(Nc1ccc2nc(-c3ccco3)c(-c3ccco3)nc2c1)N1CCCCCC1,57,.,.,
Cc1ccc2[nH]c3c(c2c1)CN(C(=O)CN1CCCc2ccccc21)CC3,78,.,.,
COc1cc([N+](=O)[O-])ccc1NC(=O)COC(=O)c1ccc(NC(N)=O)cc1,-44*,-1,-43*,Apaf1 act interf=>100
O=c1cc(N/N=C/c2ccccc2)[nH]c(=O)[nH]1,68,.,.,
CCOc1ccccc1N1CCN(C(=O)C2c3ccccc3Oc3ccccc32)CC1,41,.,.,
CCN1C(=O)C(C(=O)Nc2ccc(OC)cc2)C2CC1(C)Oc1ccccc12 (stereo unspecified),-542*,9,12,
Clc1ccccc1-c1nn2c(-c3ccncc3)nnc2s1,47,.,.,
COc1ccc(CNC[C@@H](CCCCN(C)Cc2ccc(OC)cc2)N2C[C@H](c3ccccc3)N(CCc3ccc(Cl)c(Cl)c3)C(=O)C2=O)cc1,49,.,.,
Cc1oc2c(c1C(=O)N1CCC(C)CC1)C(=O)c1ccccc1C2=O,42,.,.,
Cc1cccc(NC(=O)c2cc(NC(=O)C3CCCCC3C(=O)O)ccc2N2CCOCC2)c1 (stereo unspecified),-127*,3,12,
Oc1ccccc1CNc1cccc2cccnc12,95,.,.,
O=c1[nH]c(=O)c2nc3c4ccccc4c4ccccc4c3nc2[nH]1,-43*,6,-19,
COc1cccc(C(=O)NN2C(=S)N(c3ccccc3)C(=O)C2CC(N)=O)c1 (stereo unspecified),-83*,-8,11,
SMILES,Apaf-1 act,Rh110 interf act,Apaf-1 act conf2,others
COCc1ccc(CN2CCC(C(=O)Nc3cccc(-c4cccc(Cl)c4)c3)CC2)o1,49,.,.,
Cc1cc(OC(=O)c2ccccc2)n(CCC#N)n1,43,.,.,
Cc1ccc(S(=O)(=O)N2CCN(c3nc(CN4CCCC4)nc4sc(C)c(C)c34)CC2)cc1,48,.,.,
Nc1c(C(=O)NCc2ccco2)c2nc3ccccc3nc2n1CCc1ccccc1F,61,.,.,
Fc1ccccc1Nc1nc(-c2ccncc2)nc2ccccc12,-321*,2,8,
Cc1c(O)cccc1C(=O)N[C@@H](CSc1ccccc1)[C@H](O)CN1C[C@H]2CCCC[C@H]2C[C@H]1C(=O)NC(C)(C)C,30,.,.,
CCCN(CC1CC1)c1nc(N)c2c(N)nc(OC)cc2c1C#N,93,.,.,
CCOc1ccccc1NC(=O)CCS(=O)(=O)c1ccc(Br)cc1,-220*,12,-128*,Apaf1 act interf=>100
N#Cc1c(N)n(-c2ccccc2N)c2nc3ccccc3nc12,69,.,.,
COc1nc(N/N=C/c2ccc(-c3ccccc3[N+](=O)[O-])o2)nc(N2CCOCC2)n1,54,.,.,
Cn1c(=O)[nH]c(=O)c2c1nc(Br)n2CC(O)COc1ccccc1 (stereo unspecified),-50*,-3,13,
CN1CCc2cc3c(c4c2[C@H]1[C@H](O)c1ccccc1-4)OCO3,48,.,.,
Cc1c(CCOC(=O)c2ccc(Cl)cc2Cl)sc[n+]1CC(=O)c1ccccc1,56,.,.,
Cc1ccc(/C=C2\SC(=S)N(CCC(=O)NNC(=O)c3ccc(O)cc3)C2=O)cc1,-63*,15,26,
